Source: the M2OR odorant receptor database
Numbering of substitutions follows the chain as printed.

Key:
Conditions in all cases: stereoisomer not certain
OR5M8 (Homo sapiens) = molecular target: T1, OR5M8 (Homo sapiens) (UniProt Q8NGP6)
T1 sequence (whole entry): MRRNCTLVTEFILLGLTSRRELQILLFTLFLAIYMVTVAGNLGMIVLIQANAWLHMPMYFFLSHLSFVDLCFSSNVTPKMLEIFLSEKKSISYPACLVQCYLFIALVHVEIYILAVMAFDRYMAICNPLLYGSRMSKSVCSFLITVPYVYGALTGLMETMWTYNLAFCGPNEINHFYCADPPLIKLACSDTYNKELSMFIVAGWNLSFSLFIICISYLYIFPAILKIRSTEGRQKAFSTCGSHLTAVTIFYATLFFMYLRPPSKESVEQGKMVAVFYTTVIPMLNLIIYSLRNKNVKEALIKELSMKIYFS
Outline: (§1)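 Transient luciferase assays in mammalian cell lines were common, though methods varied by source. The values come from published papers and their supplementary material, with extra details from the original authors when needed. Responsive refers to a measured signal the original authors judged statistically different from baseline, and non-responsive (inactive) to the remainder.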

OR5M9 (Homo sapiens) = molecular target: T2, OR5M9 (Homo sapiens) (UniProt Q8NGP3)
T2 sequence (whole entry): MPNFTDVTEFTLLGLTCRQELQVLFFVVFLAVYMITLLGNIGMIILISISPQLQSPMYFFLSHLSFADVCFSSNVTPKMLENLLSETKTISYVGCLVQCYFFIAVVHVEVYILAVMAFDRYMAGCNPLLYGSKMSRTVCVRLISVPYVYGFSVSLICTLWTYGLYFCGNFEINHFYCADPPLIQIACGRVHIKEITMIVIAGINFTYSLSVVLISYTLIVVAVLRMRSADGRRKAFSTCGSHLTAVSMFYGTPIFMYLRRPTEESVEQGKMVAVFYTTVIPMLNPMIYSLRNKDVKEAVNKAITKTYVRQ
Outline: as §1

OR5MA L2F C311H = system: T3, OR5MA L2F C311H
T3 sequence (whole entry): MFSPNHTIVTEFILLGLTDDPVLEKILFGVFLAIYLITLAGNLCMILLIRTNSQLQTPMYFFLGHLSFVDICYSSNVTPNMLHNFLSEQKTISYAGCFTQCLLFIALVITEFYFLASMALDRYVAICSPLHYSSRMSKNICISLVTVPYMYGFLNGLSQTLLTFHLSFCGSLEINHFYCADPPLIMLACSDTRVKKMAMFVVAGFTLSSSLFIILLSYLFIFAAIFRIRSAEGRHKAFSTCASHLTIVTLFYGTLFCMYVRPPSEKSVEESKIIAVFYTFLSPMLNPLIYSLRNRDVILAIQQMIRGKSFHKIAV
Outline: as §1

OR5MA L2F Q54H C311H = system: T4, OR5MA L2F Q54H C311H
T4 sequence (whole entry): T3 sequence (whole entry) with Q54H
Outline: as §1

OR5P2 (Homo sapiens) = molecular target: T5, OR5P2 (Homo sapiens) (UniProt Q8WZ92)
T5 sequence (whole entry): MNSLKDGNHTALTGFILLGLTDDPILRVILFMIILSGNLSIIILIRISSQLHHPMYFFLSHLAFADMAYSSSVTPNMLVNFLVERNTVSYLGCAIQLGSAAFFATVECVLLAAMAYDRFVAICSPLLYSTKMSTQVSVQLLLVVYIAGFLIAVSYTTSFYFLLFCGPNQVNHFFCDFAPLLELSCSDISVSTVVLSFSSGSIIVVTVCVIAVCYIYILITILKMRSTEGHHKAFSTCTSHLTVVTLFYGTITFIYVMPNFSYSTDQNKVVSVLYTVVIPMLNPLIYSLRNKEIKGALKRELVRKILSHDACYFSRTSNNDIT
Outline: as §1

OR5P3 (Homo sapiens) = molecular target: T6, OR5P3 (Homo sapiens) (UniProt Q8WZ94)
T6 sequence (whole entry): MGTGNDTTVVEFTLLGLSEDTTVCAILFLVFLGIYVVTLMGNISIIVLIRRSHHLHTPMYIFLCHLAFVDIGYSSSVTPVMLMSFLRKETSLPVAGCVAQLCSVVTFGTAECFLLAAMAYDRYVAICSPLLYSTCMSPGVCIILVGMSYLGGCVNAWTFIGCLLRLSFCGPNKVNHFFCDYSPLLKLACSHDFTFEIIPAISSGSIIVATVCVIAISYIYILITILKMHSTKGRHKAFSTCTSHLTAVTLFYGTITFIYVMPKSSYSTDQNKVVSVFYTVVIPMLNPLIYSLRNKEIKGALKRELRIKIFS
Outline: as §1

OR5P3 L301R = system: T7, OR5P3 L301R
T7 sequence (whole entry): T6 sequence (whole entry) with L301R
Outline: as §1

OR5R1 C122R S128G F184L = system: T8, OR5R1 C122R S128G F184L
T8 sequence (whole entry): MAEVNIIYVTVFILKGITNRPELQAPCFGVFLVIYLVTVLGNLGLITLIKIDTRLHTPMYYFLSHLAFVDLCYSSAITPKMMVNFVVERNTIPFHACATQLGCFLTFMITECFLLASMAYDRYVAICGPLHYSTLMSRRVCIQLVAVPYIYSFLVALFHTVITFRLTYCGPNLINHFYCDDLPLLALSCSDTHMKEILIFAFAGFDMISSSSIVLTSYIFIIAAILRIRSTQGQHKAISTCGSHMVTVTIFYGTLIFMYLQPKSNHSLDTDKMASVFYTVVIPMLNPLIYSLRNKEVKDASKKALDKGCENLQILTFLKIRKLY
Outline: as §1

OR5T1 (Homo sapiens) = molecular target: T9, OR5T1 (Homo sapiens) (UniProt Q8NG75)
T9 sequence (whole entry): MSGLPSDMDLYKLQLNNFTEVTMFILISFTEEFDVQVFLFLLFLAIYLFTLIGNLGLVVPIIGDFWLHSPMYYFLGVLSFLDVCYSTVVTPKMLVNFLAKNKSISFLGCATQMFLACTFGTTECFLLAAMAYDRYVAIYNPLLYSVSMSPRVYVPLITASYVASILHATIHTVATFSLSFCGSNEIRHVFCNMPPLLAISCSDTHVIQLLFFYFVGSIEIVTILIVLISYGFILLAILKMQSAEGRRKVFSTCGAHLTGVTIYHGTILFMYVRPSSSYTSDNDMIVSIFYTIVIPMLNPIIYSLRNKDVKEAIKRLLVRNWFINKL
Outline: as §1

OR5T2 (Homo sapiens) = molecular target: T10, OR5T2 (Homo sapiens) (UniProt Q8NGG2)
T10 sequence (whole entry): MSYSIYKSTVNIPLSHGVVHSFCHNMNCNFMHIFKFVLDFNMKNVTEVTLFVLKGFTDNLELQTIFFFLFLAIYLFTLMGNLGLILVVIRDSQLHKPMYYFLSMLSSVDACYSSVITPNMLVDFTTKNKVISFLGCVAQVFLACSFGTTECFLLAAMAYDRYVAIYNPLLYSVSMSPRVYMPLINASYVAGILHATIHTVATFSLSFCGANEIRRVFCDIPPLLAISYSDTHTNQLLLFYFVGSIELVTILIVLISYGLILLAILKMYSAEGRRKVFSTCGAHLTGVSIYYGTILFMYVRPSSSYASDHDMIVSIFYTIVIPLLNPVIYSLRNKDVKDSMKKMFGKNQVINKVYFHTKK
Outline: as §1

OR5T2 S4G = system: T11, OR5T2 S4G
T11 sequence (whole entry): T10 sequence (whole entry) with S4G
Outline: as §1

OR5T3 (Homo sapiens) = molecular target: T12, OR5T3 (Homo sapiens) (UniProt Q8NGG3)
T12 sequence (whole entry): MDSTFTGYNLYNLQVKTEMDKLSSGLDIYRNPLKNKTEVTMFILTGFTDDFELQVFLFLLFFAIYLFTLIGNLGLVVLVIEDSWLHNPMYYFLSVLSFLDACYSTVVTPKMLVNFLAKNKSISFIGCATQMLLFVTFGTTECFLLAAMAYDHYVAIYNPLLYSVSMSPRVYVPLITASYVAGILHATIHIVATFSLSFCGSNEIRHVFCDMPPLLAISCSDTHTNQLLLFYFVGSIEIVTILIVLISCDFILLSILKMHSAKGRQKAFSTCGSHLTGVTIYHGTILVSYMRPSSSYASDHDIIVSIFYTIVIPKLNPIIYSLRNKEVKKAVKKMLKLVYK
Outline: as §1

OR5V1 (Homo sapiens) = molecular target: T13, OR5V1 (Homo sapiens) (UniProt Q9UGF6)
T13 sequence (whole entry): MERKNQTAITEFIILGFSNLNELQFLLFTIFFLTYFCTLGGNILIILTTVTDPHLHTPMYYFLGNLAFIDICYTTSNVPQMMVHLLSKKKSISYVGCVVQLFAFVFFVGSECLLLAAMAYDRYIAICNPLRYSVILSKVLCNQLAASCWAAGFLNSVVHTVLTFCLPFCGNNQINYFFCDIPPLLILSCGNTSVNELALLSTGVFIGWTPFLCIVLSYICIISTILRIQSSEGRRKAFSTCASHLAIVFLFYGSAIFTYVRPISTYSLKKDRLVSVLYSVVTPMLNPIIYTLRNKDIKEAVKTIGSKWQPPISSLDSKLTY
Outline: as §1

OR5W2 (Homo sapiens) = molecular target: T14, OR5W2 (Homo sapiens) (UniProt Q8NH69)
T14 sequence (whole entry): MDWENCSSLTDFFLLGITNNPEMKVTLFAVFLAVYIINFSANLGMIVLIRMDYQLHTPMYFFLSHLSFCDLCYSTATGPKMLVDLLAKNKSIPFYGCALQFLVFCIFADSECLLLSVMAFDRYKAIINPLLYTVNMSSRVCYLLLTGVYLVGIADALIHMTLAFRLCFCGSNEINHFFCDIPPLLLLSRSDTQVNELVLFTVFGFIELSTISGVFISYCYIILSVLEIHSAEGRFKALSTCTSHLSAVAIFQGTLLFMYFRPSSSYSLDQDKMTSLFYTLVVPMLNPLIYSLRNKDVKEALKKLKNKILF
Outline: as §1

OR5W2 R189C = system: T15, OR5W2 R189C
T15 sequence (whole entry): T14 sequence (whole entry) with R189C
Outline: as §1

OR6A2 (Homo sapiens) = molecular target: T16, OR6A2 (Homo sapiens) (UniProt O95222)
T16 sequence (whole entry): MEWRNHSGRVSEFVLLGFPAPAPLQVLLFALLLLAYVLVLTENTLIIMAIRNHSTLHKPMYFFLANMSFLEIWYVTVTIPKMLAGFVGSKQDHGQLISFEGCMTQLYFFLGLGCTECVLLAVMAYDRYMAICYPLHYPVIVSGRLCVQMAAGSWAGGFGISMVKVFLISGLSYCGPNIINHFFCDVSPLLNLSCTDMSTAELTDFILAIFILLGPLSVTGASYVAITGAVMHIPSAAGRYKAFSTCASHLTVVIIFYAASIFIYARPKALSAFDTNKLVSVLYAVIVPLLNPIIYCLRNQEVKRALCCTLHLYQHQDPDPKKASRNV
Outline: as §1

OR6A2 I50V = system: T17, OR6A2 I50V
T17 sequence (whole entry): T16 sequence (whole entry) with I50V
Outline: as §1

OR6B1 (Homo sapiens) = molecular target: T18, OR6B1 (Homo sapiens) (UniProt O95007)
T18 sequence (whole entry): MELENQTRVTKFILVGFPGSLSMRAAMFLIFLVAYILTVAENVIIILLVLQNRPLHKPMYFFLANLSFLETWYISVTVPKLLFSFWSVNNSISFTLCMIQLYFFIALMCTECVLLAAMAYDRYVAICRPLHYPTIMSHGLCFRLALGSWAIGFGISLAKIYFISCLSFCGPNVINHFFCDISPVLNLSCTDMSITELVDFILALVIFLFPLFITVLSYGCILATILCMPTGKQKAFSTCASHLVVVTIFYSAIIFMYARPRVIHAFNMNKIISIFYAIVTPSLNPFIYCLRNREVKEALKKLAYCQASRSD
Outline: as §1

OR6B2 (Homo sapiens) = molecular target: T19, OR6B2 (Homo sapiens) (UniProt Q6IFH4)
T19 sequence (whole entry): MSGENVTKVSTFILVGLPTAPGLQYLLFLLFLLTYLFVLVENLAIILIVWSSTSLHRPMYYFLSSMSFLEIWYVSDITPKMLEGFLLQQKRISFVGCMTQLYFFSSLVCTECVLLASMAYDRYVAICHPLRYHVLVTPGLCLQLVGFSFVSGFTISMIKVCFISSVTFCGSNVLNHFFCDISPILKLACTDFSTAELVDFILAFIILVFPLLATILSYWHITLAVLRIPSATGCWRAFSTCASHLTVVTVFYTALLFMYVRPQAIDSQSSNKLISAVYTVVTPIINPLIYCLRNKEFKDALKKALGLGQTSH
Outline: as §1

OR6B2 R122C C179R = system: T20, OR6B2 R122C C179R
T20 sequence (whole entry): T19 sequence (whole entry) with R122C, C179R
Outline: as §1

Measured: odorant receptor agonist call;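 also: active if original authors judged signal statistically different from baseline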

CCC1OC(C)=C(O)C1=O (stereo not drawn)
inactive: OR5M8 (Homo sapiens) | OR5M9 (Homo sapiens) | OR5MA L2F C311H | OR5MA L2F Q54H C311H | OR5P2 (Homo sapiens) | OR5P3 (Homo sapiens) | OR5P3 L301R | OR5R1 C122R S128G F184L | OR5T1 (Homo sapiens) | OR5T2 (Homo sapiens) | OR5T2 S4G | OR5T3 (Homo sapiens) | OR5V1 (Homo sapiens) | OR5W2 (Homo sapiens) | OR5W2 R189C | OR6A2 (Homo sapiens) | OR6A2 I50V | OR6B1 (Homo sapiens) | OR6B2 (Homo sapiens) | OR6B2 R122C C179R

c1ccccc1
inactive: OR5P3 (Homo sapiens)

CC(=O)OCC=C(C)C
inactive: OR5P3 (Homo sapiens)

CCCCCCCC(C)=O
inactive: OR5P3 (Homo sapiens)

CCCCCC(=O)C(C)C(C)=O (stereo not drawn)
inactive: OR5M8 (Homo sapiens) | OR5M9 (Homo sapiens) | OR5P2 (Homo sapiens) | OR5P3 (Homo sapiens) | OR5T1 (Homo sapiens) | OR5T2 (Homo sapiens) | OR5T3 (Homo sapiens) | OR5V1 (Homo sapiens) | OR5W2 (Homo sapiens) | OR6A2 (Homo sapiens) | OR6B1 (Homo sapiens) | OR6B2 (Homo sapiens)

CCCCCC1=C(C)CCC1=O
inactive: OR5P3 (Homo sapiens)

CCCCCCCC(=O)[O-].[H+]
inactive: OR5P3 (Homo sapiens)

CC(C)=CCCC(C)=CCO
inactive: OR5P3 (Homo sapiens)
